The source of these data is PMC3954597 (Biochemistry, 2014).

Several values for one entry are separate records, joined by “and”; a condition that tells them apart may be missing. Equal entries are not always repeated. Where two headings read alike, the source gives them in different places.

Assay [1] concerns the target T1, SHP-1 (Homo sapiens, UniProt P29350). Particulars: catalytic domain; cited from earlier work.
Assay [2] concerns the target T2, SHP-2 (Homo sapiens, UniProt Q06124).
T2 sequence (Q06124 199-593): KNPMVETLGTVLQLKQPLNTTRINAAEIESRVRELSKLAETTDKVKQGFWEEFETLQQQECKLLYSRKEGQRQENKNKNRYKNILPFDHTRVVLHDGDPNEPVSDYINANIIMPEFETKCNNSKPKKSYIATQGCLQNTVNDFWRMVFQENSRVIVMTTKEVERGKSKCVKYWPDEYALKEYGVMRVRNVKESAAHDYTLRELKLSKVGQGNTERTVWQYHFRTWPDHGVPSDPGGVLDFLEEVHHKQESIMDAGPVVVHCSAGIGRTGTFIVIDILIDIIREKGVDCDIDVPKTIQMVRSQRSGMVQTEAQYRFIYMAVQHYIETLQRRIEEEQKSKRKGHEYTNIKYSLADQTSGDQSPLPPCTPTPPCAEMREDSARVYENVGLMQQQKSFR
The following applies: catalytic domain; cited from earlier work.

Assay [3] addresses T1, SHP-1. Nature of the assay: PTP assay, SHP-1. Particulars: catalytic domain; 100 mM HEPES pH 7.4; monitored at 282 nm. The class given is biochemical. In outline: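 E. coli-expressed catalytic domains were used: wild-type, R24M or R47E PTP1B (aa 1–321), and SHP-1 (aa 205–595). Reactions started with PTP (0.5–20000 nM final) and dephosphorylation was monitored continuously at 282 nm. kcat, KM and kcat/KM came from initial-rate fits (Michaelis–Menten, or V = kcat[E][S]/KM when KM >> [S]) or from fits of progress curves.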

Assay [4] concerns the target T2, SHP-2. Nature of the assay: PTP assay, SHP-2. The class given is biochemical. Particulars: catalytic domain; 100 mM HEPES pH 7.4; monitored at 282 nm. In outline: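 His-tagged catalytic domains were made in E. coli: PTPD2 aa 876–1187 and PTPRC aa 620–1236 with N-terminal tags, PTPD1 aa 875–1174 and SHP-2 aa 199–593 with C-terminal tags. Enzyme was added at 0.5–20000 nM final. A282 (Δε 1102 M−1 cm−1) was followed. Constants came from Michaelis–Menten fits of initial rates (<60 s), or from fits of progress curves run to substrate depletion.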

T1 sequence (P29350 205-595): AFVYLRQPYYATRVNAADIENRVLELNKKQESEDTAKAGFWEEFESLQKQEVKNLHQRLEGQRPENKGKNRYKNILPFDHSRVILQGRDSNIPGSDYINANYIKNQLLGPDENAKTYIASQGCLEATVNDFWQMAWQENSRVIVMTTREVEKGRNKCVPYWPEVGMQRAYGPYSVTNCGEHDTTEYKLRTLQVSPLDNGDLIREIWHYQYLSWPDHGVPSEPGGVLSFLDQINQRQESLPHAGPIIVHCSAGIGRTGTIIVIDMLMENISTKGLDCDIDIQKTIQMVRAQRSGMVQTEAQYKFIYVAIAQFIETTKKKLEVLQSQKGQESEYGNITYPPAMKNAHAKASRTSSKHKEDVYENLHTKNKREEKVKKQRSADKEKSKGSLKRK

In general, Km refers to the concentration of substrate that gives half-maximal velocity. As usually defined, the kcat is the maximal rate divided by the concentration of active sites. As for Ac-SASASpYSASA-NH2, in assay [1], the Km was 1990 µM and 2000 µM; the kcat is 26 ± 4 s^−1 and 26 ± 4 ^c s^−1; the “kcat/KM x10^6” value is 0.013 x10^6 M^−1 s^−1. Further, in assay [2], the Km was 2300 ± 400 µM; the turnover number (kcat) is 42 ± 5 s^−1 and 42 ± 5 ^c s^−1; the “kcat/KM x10^6” value was 0.018 x10^6 M^−1 s^−1 and 0.018 ^c x10^6 M^−1 s^−1.
On to Ac-YRKRFpYRYKF-NH2, for which the figures for the “kcat/KM x10^6” value in assay [3] and in assay [4] were 0.00023 x10^6 M^−1 s^−1 and 0.00015 x10^6 M^−1 s^−1, respectively.
